Data taken from ChEMBL document CHEMBL2062470, “Fungal bis-Naphthopyrones as Inhibitors of Botulinum Neurotoxin Serotype A” (ACS Med Chem Lett, 2012).

Experiments:
[1] = biological target: Botulinum neurotoxin type A (Clostridium botulinum (strain Hall / ATCC 3502 / NCTC 13319 / Type A)) (UniProt P0DPI1); experiment: Inhibition of Clostridium botulinum Hall BoNT/A-mediated paralysis in CD1 mouse phrenic nerve hemidiaphragm assessed as time required to 50% loss of twitch tension at 20 uM measured upto 5 hrs (reference value: 62 mins)
[2] = biological target: Botulinum neurotoxin type A (Clostridium botulinum (strain Hall / ATCC 3502 / NCTC 13319 / Type A)) (UniProt P0DPI1); experiment: Inhibition of Clostridium botulinum Hall BoNT/A-mediated paralysis in CD1 mouse phrenic nerve hemidiaphragm assessed as time required to 50% loss of twitch tension at 2 uM measured upto 5 hrs (reference value: 62 mins)
[3] = biological target: Botulinum neurotoxin type A (Clostridium botulinum (strain Hall / ATCC 3502 / NCTC 13319 / Type A)) (UniProt P0DPI1); experiment: Inhibition of Clostridium botulinum Hall BoNT/A protease activity using Ac-SNKTRIDEANQRATKML-NH2 as substrate at 100 uM after 5 mins by RP-HPLC analysis
Outline: (§1)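 HPLC-based BoNT/A protease assay; single-point percent inhibition of protease activity at 100 or 20 μM compound.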

[4] = biological target: Botulinum neurotoxin type A (Clostridium botulinum (strain Hall / ATCC 3502 / NCTC 13319 / Type A)) (UniProt P0DPI1); experiment: Inhibition of Clostridium botulinum Hall BoNT/A protease activity using Ac-SNKTRIDEANQRATKML-NH2 as substrate at 20 uM after 5 mins by RP-HPLC analysis; outline: as §1
[5] = biological target: Botulinum neurotoxin type A (Clostridium botulinum (strain Hall / ATCC 3502 / NCTC 13319 / Type A), UniProt P0DPI1); experiment: Inhibition of Clostridium botulinum Hall BoNT/A protease activity using Ac-SNKTRIDEANQRATKML-NH2 as substrate after 5 mins by RP-HPLC analysis
Outline: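 HPLC-based BoNT/A protease assay; percent inhibition measured at nine compound concentrations, with IC50 derived by curve fitting.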

Sequence of Botulinum neurotoxin type A (Clostridium botulinum (strain Hall / ATCC 3502 / NCTC 13319 / Type A)) (P0DPI1 2-448 limits assumed): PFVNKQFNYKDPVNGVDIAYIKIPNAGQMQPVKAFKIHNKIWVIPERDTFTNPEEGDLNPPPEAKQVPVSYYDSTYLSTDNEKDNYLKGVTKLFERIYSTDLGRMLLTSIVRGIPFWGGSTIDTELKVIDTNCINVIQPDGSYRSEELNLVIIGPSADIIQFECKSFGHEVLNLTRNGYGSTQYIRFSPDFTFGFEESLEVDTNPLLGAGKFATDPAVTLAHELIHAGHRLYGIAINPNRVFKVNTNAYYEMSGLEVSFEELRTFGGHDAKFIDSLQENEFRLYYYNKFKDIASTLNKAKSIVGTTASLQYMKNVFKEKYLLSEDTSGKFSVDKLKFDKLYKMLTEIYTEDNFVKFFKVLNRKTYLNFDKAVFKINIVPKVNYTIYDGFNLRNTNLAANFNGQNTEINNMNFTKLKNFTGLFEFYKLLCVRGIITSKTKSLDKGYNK
Sequence of Botulinum neurotoxin type A (P0DPI1 2-448 limits assumed): as above

`CCC[C@H]1Cc2cc3c(-c4c(O)cc(O)c5c(O)c6c(cc45)C[C@H](CCC)OC6=O)c(O)cc(O)c3c(O)c2C(=O)O1` showed a TIME [1] of 3.28 h, a TIME [2] of 3.15 h and an inhibition [3] of 96%. For the same compound, the inhibition [4] was 85%.
With `CCOc1ccc(C(Nc2cccnc2)c2cc(Cl)c3cccnc3c2O)cc1` (racemic) the TIME [1] was 5 h, the TIME [2] was 5 h and the inhibition [3] was 98%. For the same compound, the IC50 [5] was 2.1 µM and the inhibition [4] was 96.2%.
For `CCC[C@H]1Cc2cc3c(-c4c(O)cc(O)c5c(O)c6c(cc45)C[C@H](CCC)OC6=O)c(O)cc(O)c3c(O)c2C(=O)O1` (single isomer, unassigned; atropisomer), the TIME [1] was 1.58 h, the TIME [2] was 2.9 h and the inhibition [3] was 80.3%. The inhibition [4] was 67%.
With `CCC[C@H]1Cc2cc3c(-c4c(O)cc(O)c5c(O)c6c(cc45)C[C@H](CCC)OC6=O)c(O)cc(O)c3c(O)c2C(=O)O1` (single isomer, unassigned; atropisomer) [TALARODERXINE A] the IC50 [5] was 10.1 µM.
`CC1CC(=O)c2c(cc3c(-c4c(O)cc(O)c5c(O)c6c(cc45)OC(C)CC6=O)c(O)cc(O)c3c2O)O1` (stereo not drawn) [CEPHALOCHROMIN] was tested, and the TIME [1] was 0.983 h, the inhibition [3] was 72% and the IC50 [5] was 29.2 µM. It also gave an inhibition [4] of 45%.
With `C[C@H]1Oc2cc3c(-c4c(O)cc(O)c5c(O)c6c(cc45)O[C@H](C)[C@@H](C)C6=O)c(O)cc(O)c3c(O)c2C(=O)[C@@H]1C` [CHAETOCHROMIN A] the TIME [1] was 3.13 h, the TIME [2] was 1.73 h and the inhibition [3] was 74%. It also gave an IC50 [5] of 24.6 µM and an inhibition [4] of 55%.
`COC(=O)[C@]12Oc3ccc(-c4ccc5c(c4O)C(=O)C4=C(O)C[C@@H](C)[C@H](O)[C@@]4(C(=O)OC)O5)c(O)c3C(=O)C1=C(O)C[C@@H](C)[C@@H]2O` [SECALONIC ACID A] showed a TIME [1] of 1.12 h, an inhibition [3] of 64.5% and an IC50 [5] of 28.6 µM. It also gave an inhibition [4] of 39.1%.
`Cc1cc(O)c2c(c1)C(=O)c1c(c(O)cc(O)c1-c1c(O)cc(O)c3c1C(=O)c1cc(C)cc(O)c1C3=O)C2=O` [SKYRIN] gave a TIME [1] of 1.35 h, a TIME [2] of 1.07 h and an inhibition [3] of 74.3%. It also gave an IC50 [5] of 31.5 µM and an inhibition [4] of 40.3%.
In the case of `CCC[C@H]1Cc2cc3c(-c4c(O)cc(O)c5c(O)c6c(cc45)C[C@H](CCC)OC6=O)c(O)cc(O)c3c(O)c2C(=O)O1` [TALARODERXINE A], the IC50 [5] is reported as 3.7 µM.
